# Experimental data as given in publication PMC6430656 (Cell chemical biology, 2018).
# Like-named read-outs stand apart in the source and are kept apart here.
# Legend:
# [1] = tested on: HepG2 cells; test: HepG2 hepatoma cell viability; assay type: cell-based
# Outline: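 HepG2 cells (15,000/well) were seeded with test compound, then infected with 3,000 P. berghei ANKA sporozoites. Viability was measured after 45 h in the same wells as the parasite-load read-out, using a fluorescence protease-activity assay (an ATP luminescence assay is also described). Signal was normalised to 1% DMSO, and ≥50% loss of viability was the exclusion threshold.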
# [2] = tested on: HuH7 cells; test: HuH7 hepatoma cell viability; assay type: cell-based
# [3] = tested on: blood stage P. falciparum parasites; test: Inhibition of blood stage P. falciparum parasites; assay type: cell-based, Plasmodium falciparum; details: 100 μM
# [4] = tested on: K63-linked ubiquitin in P. falciparum; assay type: cell-based, Plasmodium falciparum; details: for K63-linked protein ubiquitination (band intensities relative to DMSO): 30 μM, 24 hrs, ring stage P. falciparum 3D7
# Outline: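 P. falciparum 3D7 was cultured in RPMI/AlbuMAX II at pH 7.2, 37 °C, under 3% O2, and sorbitol-synchronised. Ring stages (10 h post-reinvasion; 10% parasitemia, 1% haematocrit) were treated 24 h with test compound (30 μM, or 0.001–100 μM) or ≤0.1% DMSO. Cells were saponin-lysed and sonicated, then blotted with anti-K63-linkage ubiquitin, with anti-K48 ubiquitin as control and actin as loading control. Total band intensity was quantified across 2–3 independent experiments.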
# [5] = target: PfPK5 (Plasmodium falciparum, UniProt P61075); test: KINOMEScan affinity for PfPK5; assay type: binding
# PfPK5, sequence (P61075 whole entry): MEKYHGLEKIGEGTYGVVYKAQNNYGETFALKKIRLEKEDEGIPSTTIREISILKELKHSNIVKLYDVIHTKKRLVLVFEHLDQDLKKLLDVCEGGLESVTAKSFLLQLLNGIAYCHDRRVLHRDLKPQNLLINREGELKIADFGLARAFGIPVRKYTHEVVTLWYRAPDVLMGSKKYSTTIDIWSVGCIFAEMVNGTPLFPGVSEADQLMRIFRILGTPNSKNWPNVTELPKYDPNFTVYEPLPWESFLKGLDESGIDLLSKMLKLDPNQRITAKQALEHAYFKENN
# [6] = tested on: P. berghei parasite load in HepG2 cells; test: P. berghei liver stage parasite load in HepG2 cells; assay type: cell-based; details: Plasmodium berghei, HepG2, read-out: EC50 P. berghei parasite load, HepG2 cells
# Outline: (§1)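 Hepatoma cells were seeded with test compound (0–100 μM) before infection with 3,000 P. berghei ANKA sporozoites: 15,000 cells/well for HepG2 and 8,000 for HuH7. For HepG2, compound was also added at 0 or 4 hpi. Parasite load was read by luciferase luminescence at 45 h and normalised to 1% DMSO. EC50 came from a variable-slope four-parameter fit, mean ± SEM of n ≥4.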
# [7] = target: PfPK9 (Plasmodium falciparum, UniProt Q8IEG4); test: ATP-competitive binding assay, GFP-PfPK9 on ATP-sepharose resin; details: for relative PfPK9 binding compared to negative DMSO control: takinib analog screen at 250 and 500 μM
# [8] = tested on: P. berghei parasite load in HuH7 cells; test: P. berghei liver stage parasite load in HuH7 cells; assay type: cell-based, Plasmodium berghei
# Outline: as §1
# [9] = tested on: HsIRAK4; details: read-out: IC50 HsIRAK4; ref Totzke et al., 2017; cited from earlier work
# [10] = tested on: HsIRAK1; details: read-out: IC50 HsIRAK1; ref Totzke et al., 2017; cited from earlier work
# [11] = tested on: HsTAK1; details: ref Totzke et al., 2017, cited from earlier work
# [12] = tested on: P. berghei EEFs in HuH7 cells; test: Immunofluorescence analysis of P. berghei EEFs in HuH7 cells; assay type: cell-based, Plasmodium berghei
# [13] = target: PfCDPK1 (Plasmodium falciparum, UniProt P62344); test: KINOMEScan affinity for PfCDPK1; assay type: binding
# PfCDPK1, sequence (P62344 whole entry): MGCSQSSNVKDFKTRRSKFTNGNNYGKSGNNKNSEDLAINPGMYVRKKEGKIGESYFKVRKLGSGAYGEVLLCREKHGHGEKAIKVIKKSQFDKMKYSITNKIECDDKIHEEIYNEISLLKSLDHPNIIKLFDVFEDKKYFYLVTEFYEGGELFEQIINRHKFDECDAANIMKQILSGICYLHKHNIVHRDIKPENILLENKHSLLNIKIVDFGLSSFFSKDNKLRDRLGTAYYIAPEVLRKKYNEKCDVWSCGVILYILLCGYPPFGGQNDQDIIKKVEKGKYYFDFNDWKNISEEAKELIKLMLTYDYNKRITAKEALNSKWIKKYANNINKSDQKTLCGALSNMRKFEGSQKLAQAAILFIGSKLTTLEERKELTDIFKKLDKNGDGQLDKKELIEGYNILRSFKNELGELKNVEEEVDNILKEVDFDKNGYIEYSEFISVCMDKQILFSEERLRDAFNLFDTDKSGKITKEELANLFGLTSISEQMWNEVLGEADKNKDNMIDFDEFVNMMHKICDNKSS
# [14] = Solubility; assay type: physicochemical
compound,measurement,setting,value
CCCn1/c(=N/C(=O)c2cccc(C(N)=O)c2)[nH]c2ccccc21 [takinib],decrease of HepG2 viability,"[1]; 30 μM, relative to DMSO",≤ 50%
same,decrease of cell viability,"[1]; HepG2, tested up to 200 μM",≤ 40%
same,decrease of cell viability,"[2]; HuH7, tested up to 200 μM",≤ 40%
same,inhibition of blood stage P. falciparum parasites,[3],inhibits
same,K63-linked protein ubiquitination (band intensities relative to DMSO),[4],decreased
same,K63-linked ubiquitin signal (total intensity of all bands),[4]; 30 and 100 μM,significantly decreased
same,K48-linked ubiquitin signal (control),[4]; dose-response 0.001–100 μM,no change
same,Kd,[5],> 30 µM
same,EC50,[6],6.7 ± 1.3 µM
same,Kd,[7],0.46 ± 0.1 µM
same,EC50,"[8]; Plasmodium berghei, Huh-7, read-out: EC50 P. berghei parasite load",7.3 ± 0.99 µM
same,IC50,[9],0.12 µM
same,IC50,[10],0.39 µM
same,IC50,[11]; read-out: IC50 HsTAK1,0.0095 µM
same,EEF size,"[12]; 10 μM, 0–24, 24–48 and 0–48 hpi, vs DMSO",significantly increased
same,number of EEFs (infected cells),"[12]; 10 μM, all time periods",not affected
same,number of EEFs,"[12]; 30 μM, 0–24 hpi or 0–48 hpi",decreased
same,EEF size,"[12]; 30 μM, 0–24 hpi or 24–48 hpi",increased
same,Kd,[13],> 30 µM
CCCn1c(NC(=O)c2cccc(C(=O)O)c2)nc2ccccc21 [HS220],change in HuH7 viability upon treatment,[2],no significant change
same,decrease of cell viability,"[2]; HuH7, any concentration tested",≤ 30%
same,K63-linked protein ubiquitination (band intensities relative to DMSO),[4],decrease
same,Kd,"[5]; read-out: Kd PfPK5, tested up to 30 μM, KINOMEScan",> 30 µM
same,"PfPK9 binding affinity, fold less potent than takinib",[7]; HS220 vs takinib,8.9 fold
same,Kd,"[7]; read-out: Kd(app) PfPK9 binding, converted from EC50, dose-response 0–500 μM",4.1 ± 0.8 µM
same,relative PfPK9 binding compared to negative DMSO control,[7],> 3 fold
same,EC50,"[8]; read-out: EC50 P. berghei parasite load, HuH7 cells",43 ± 3.8 µM
same,"HsTAK1 inhibition, fold less potent than takinib",[11]; HS220 vs takinib,"160,000 fold"
same,effect on HsTAK1 activity,[11],little or no effect
same,number of EEFs,"[12]; 30 μM, 0–48 hpi",did not change
same,EEF size,"[12]; 30 μM, 0–48 hpi, vs DMSO",significantly increased
same,EEF size,"[12]; 100 μM, 0–48 hpi",not affected
same,number of EEFs,"[12]; 100 μM, 0–48 hpi",decreased
same,Kd,"[13]; read-out: Kd PfCDPK1, tested up to 30 μM, KINOMEScan",> 30 µM
NC(=O)c1cccc(C(=O)Nc2nc3ccccc3s2)c1 [HS230],solubility,[14],poor
same,relative PfPK9 binding compared to negative DMSO control,[7],> 3 fold
same,effect on HsTAK1 activity,[11],little or no effect
